Data published in ChEMBL document CHEMBL1143007, “Synthesis and evaluation of 4/5-hydroxy-2,3-diaryl(substituted)-cyclopent-2-en-1-ones as cis-restricted analogues of combretastatin A-4 as novel anticancer agents” (J Med Chem, 2007).
In brackets after ≈: the same amount, converted by molar mass.

Tests used:
HT-29 = assay: Cytotoxicity against human HT29 cells after 72 hrs by MTT assay; format: cell-based; conditions: Homo sapiens, HT-29, 72 h; read-out: IC50
In short: (§1)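 MTT assay. Cells seeded at 5000-10 000 per well and incubated at 37 °C in CO₂ with compound at 1-100 µg/mL in triplicate wells for 72 h, then MTT added. Absorbance read at 540 nm; % cytotoxicity = 100 × (1 − treated/control). IC50 obtained by nonlinear regression; NA means IC50 above 100 µg/mL.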

DU-145 = assay: Cytotoxicity against human DU145 cells after 72 hrs by MTT assay; format: cell-based; conditions: Homo sapiens, DU-145, 72 h; read-out: IC50; in short: as §1
KB = assay: Cytotoxicity against human KB cells after 72 hrs by MTT assay; format: cell-based; in short: as §1
L132 = assay: Cytotoxicity against human L132 cells after 72 hrs by MTT assay; format: cell-based; in short: as §1
MIA PaCa-2 = assay: Cytotoxicity against human MiaPaCa2 cells after 72 hrs by MTT assay; format: cell-based; conditions: Homo sapiens, MIA PaCa-2, 72 h; read-out: IC50; in short: as §1
[1] = Cytotoxicity against human Hep2 cells after 72 hrs by MTT assay; format: cell-based, HEp-2; in short: as §1
[2] = Cytotoxicity against human PA1 cells after 72 hrs by MTT assay; format: cell-based, PA-1; in short: as §1
[3] = Cytotoxicity against human ECV304 cells after 72 hrs by MTT assay; format: cell-based, ECV-304; in short: as §1
HEK293 = assay: Cytotoxicity against human HEK293 cells after 72 hrs by MTT assay; format: cell-based; conditions: Homo sapiens, HEK293, 72 h; read-out: IC50; in short: as §1
[4] = Homo sapiens, KB, 72 h, read-out: IC50
[5] = Homo sapiens, L132, 72 h, read-out: IC50
[6] = Homo sapiens, HEp-2, 72 h, read-out: IC50
[7] = Homo sapiens, PA-1, 72 h, read-out: IC50
[8] = Homo sapiens, ECV-304, 72 h, read-out: IC50

| SMILES | IC50 (HT-29) [µg/mL] | IC50 (DU-145) [µg/mL] | IC50 (KB; [4]) [µg/mL] | IC50 (L132; [5]) [µg/mL] | IC50 (MIA PaCa-2) [µg/mL] | IC50 [1, 6] [µg/mL] | IC50 [2, 7] [µg/mL] | IC50 [3, 8] [µg/mL] | IC50 (HEK293) [µg/mL] | IC50 (KB; kb) [µg/mL] | IC50 (L132; l132) [µg/mL] | IC50 ([1]; hep-2) [µg/mL] | IC50 ([2]; pa-1) [µg/mL] | IC50 ([3]; ecv-304) [µg/mL] |
| --- | --- | --- | --- | --- | --- | --- | --- | --- | --- | --- | --- | --- | --- | --- |
| COc1ccc(C2=C(c3cc(OC)c(OC)c(OC)c3)C(=O)CC2O[Si](C)(C)C(C)(C)C)cc1 (stereo not drawn) | > 100 | > 100 | > 100 | > 100 | > 100 | > 100 | > 100 | > 100 | > 100 |  |  |  |  |  |
| COc1cc(C2=C(c3cc(C)c(OC)c(C)c3)C(OC(C)=O)CC2=O)cc(OC)c1OC (stereo not drawn) | > 100 | > 100 | > 100 | > 100 | > 100 | > 100 | > 100 | > 100 | > 100 |  |  |  |  |  |
| COc1ccc(OC)c(C2=C(c3cc(OC)c(OC)c(OC)c3)C(=O)CC2O)c1 (stereo not drawn) | > 100 | > 100 | > 100 | > 100 | > 100 | > 100 | > 100 | > 100 | > 100 |  |  |  |  |  |
| COc1ccc(C2=C(c3cc(OC)c(OC)c(OC)c3)CC(O)C2=O)cc1N (stereo not drawn) | < 1 | 41 (≈ 106 µM) | < 1 | 54 (≈ 140 µM) | > 100 | 16 (≈ 41.5 µM) | 20 (≈ 51.9 µM) | > 100 | > 100 |  |  |  |  |  |
| COc1ccc(C2=C(c3cc(OC)c(OC)c(OC)c3)/C(=N\O)CC2O)cc1O (stereo not drawn) | 9 (≈ 22.4 µM) | 23 (≈ 57.3 µM) | 10 (≈ 24.9 µM) | 8 (≈ 19.9 µM) | > 100 | < 1 | 3.7 (≈ 9.22 µM) | > 100 | > 100 |  |  |  |  |  |
| COc1ccc(C2=C(c3cc(OC)c(OC)c(OC)c3)/C(=N\O)C(O)C2)cc1O (stereo not drawn) | 69 (≈ 172 µM) | 10 (≈ 24.9 µM) | 90 (≈ 224 µM) | 81 (≈ 202 µM) | > 100 | 20 (≈ 49.8 µM) | 26 (≈ 64.8 µM) | > 100 | > 100 |  |  |  |  |  |
| COc1ccc(C2=C(c3cc(OC)c(OC)c(OC)c3)C(=O)C(O)C2)cc1NC(=O)c1ccccc1 (stereo not drawn) | > 100 | > 100 | > 100 | > 100 | > 100 | > 100 | > 100 | > 100 | > 100 |  |  |  |  |  |
| COc1ccc(C2=C(c3cc(OC)c(OC)c(OC)c3)C(=O)C(OC(C)=O)C2)cc1Cl (stereo not drawn) | < 1 | 64 (≈ 143 µM) | 64 (≈ 143 µM) | < 1 | 24 (≈ 53.7 µM) | < 1 | > 100 | 3.5 (≈ 7.83 µM) | 60 (≈ 134 µM) |  |  |  |  |  |
| COc1ccc(OC)c(C2=C(c3cc(OC)c(OC)c(OC)c3)C(=O)CC2O[Si](C)(C)C(C)(C)C)c1 (stereo not drawn) | 5 (≈ 9.71 µM) | 100 (≈ 194 µM) | 10 (≈ 19.4 µM) | 100 (≈ 194 µM) | > 100 | 19 (≈ 36.9 µM) | 17 (≈ 33 µM) | 6.5 (≈ 12.6 µM) | 9.5 (≈ 18.5 µM) |  |  |  |  |  |
| COc1ccc(C2=C(c3cc(OC)c(OC)c(OC)c3)CC(O)C2=O)cc1[N+](=O)[O-] (stereo not drawn) | > 100 | > 100 | > 100 | > 100 | > 100 | > 100 | > 100 | > 100 | > 100 |  |  |  |  |  |
| COc1ccc(C2=C(c3cc(OC)c(OC)c(OC)c3)/C(=N\O)CC2OC(C)=O)cc1O (stereo not drawn) | < 1 | 23 (≈ 51.9 µM) | < 1 | < 1 | < 1 | > 100 | < 1 | > 100 | > 6.06 |  |  |  |  |  |
| COc1ccc(C2=C(c3cc(OC)c(OC)c(OC)c3)/C(=N\O)C(O)C2)cc1Cl (stereo not drawn) | < 1 | 16 (≈ 38.1 µM) | 9.8 (≈ 23.3 µM) | < 1 | 33 (≈ 78.6 µM) | < 1 | > 100 | 18.5 (≈ 44.1 µM) | 50 (≈ 119 µM) |  |  |  |  |  |
| COc1ccc(C2=C(c3cc(OC)c(OC)c(OC)c3)C(=O)CC2O[Si](C)(C)C(C)(C)C)cc1OC (stereo not drawn) | > 100 | > 100 | > 100 | > 100 | > 100 | > 100 | > 100 | > 100 | > 100 |  |  |  |  |  |
| COC(=O)c1cc(C2=C(c3cc(OC)c(OC)c(OC)c3)C(=O)CC2O[Si](C)(C)C(C)(C)C)ccc1OC (stereo not drawn) | > 100 | > 100 | > 100 | > 100 | > 100 | > 100 | > 100 | > 100 | > 100 |  |  |  |  |  |
| COc1ccc(C2=C(c3cc(OC)c(OC)c(OC)c3)/C(=N\O)CC2OC(C)=O)cc1 (stereo in doubt; 40) | < 1 | 21 (≈ 49.1 µM) |  |  | < 1 |  |  |  | 22 (≈ 51.5 µM) | < 1 | < 1 | < 1 | < 1 | 60 (≈ 140 µM) |
| O/N=C1/CC(O)C(c2ccccc2)=C1c1ccccc1 (stereo not drawn) | > 100 | > 100 | > 100 | > 100 | > 100 | > 100 | > 100 | > 100 | > 100 |  |  |  |  |  |
| COc1ccc(OC)c(C2=C(c3cc(OC)c(OC)c(OC)c3)/C(=N\O)CC2O[Si](C)(C)C(C)(C)C)c1 (stereo not drawn) | 50 (≈ 94.4 µM) | > 100 | > 100 | > 100 | 1 (≈ 1.89 µM) | 7 (≈ 13.2 µM) | 8.5 (≈ 16 µM) | 6 (≈ 11.3 µM) | 7 (≈ 13.2 µM) |  |  |  |  |  |
